Columns and labels:
O-acyltransferase = O-acyltransferase (Oryctolagus cuniculus, UniProt G1SFD9); assay: Acyl coenzyme A:cholesterol acyltransferase 1 inhibition in vitro measured in rabbit intestinal microsomes; parameters: species or system Intestine
Canis familiaris = assay: Percent change in plasma cholesterol in dog at 3 mg/kg; assay type: functional, Canis lupus familiaris
Outline: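 Cholesterol-fed female Beagle dogs given bulk drug in capsules before meals, daily for 1 week, at 3 mg/kg po. Plasma total cholesterol compared before and after treatment as percent change; paired two-tailed t-test, n = 6.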

Rattus norvegicus [1] = assay: Percent change in plasma TC in the chronic C-fed rat model of pre-established hypercholesterolemia. Dose at 10 mg/kg; assay type: functional
Outline: (§1)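 Chronic rat model of pre-established hypercholesterolemia: 1 week on high-cholesterol diet, then compound dosed orally once daily for 1 week. Plasma total cholesterol, HDL-C and non-HDL-C expressed as percent change versus control; p < 0.05 flagged.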

[2] = biological target: T1, Sterol O-acyltransferase 1 (Rattus norvegicus) (UniProt O70536); assay: Percent change in plasma TC in the chronic C-fed rat model of pre-established hypercholesterolemia. Dose at 30 mg/kg; assay type: functional, organism-based; parameters: dose 30 mg/kg; outline: as §1
T1 sequence (whole entry): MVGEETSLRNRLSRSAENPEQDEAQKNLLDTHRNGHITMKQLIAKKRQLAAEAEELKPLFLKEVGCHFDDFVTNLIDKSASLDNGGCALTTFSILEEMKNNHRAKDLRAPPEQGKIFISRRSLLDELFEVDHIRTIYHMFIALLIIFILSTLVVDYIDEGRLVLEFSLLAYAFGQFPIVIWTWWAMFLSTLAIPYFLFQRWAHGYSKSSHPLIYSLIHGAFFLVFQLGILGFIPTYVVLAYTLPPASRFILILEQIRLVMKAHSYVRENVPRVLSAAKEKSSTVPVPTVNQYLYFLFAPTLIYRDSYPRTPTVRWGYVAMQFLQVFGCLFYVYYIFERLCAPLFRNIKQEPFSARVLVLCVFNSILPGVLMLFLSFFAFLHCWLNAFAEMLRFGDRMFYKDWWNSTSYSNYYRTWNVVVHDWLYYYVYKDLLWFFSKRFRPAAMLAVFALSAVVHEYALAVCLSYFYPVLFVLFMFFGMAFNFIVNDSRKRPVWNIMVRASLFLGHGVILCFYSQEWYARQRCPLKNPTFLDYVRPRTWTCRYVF

Rattus norvegicus [3] = assay: Percent change in plasma TC in the chronic C-fed rat model of pre-established hypercholesterolemia. Dose at 3 mg/kg; assay type: functional; outline: as §1
[4] = biological target: T1, Sterol O-acyltransferase 1 (Rattus norvegicus); assay: Percent change in plasma total cholesterol in an acute cholesterol-fed rat model of hypercholesterolemia, dose at 3 mg/kg; assay type: functional, organism-based; parameters: dose 3 mg/kg
[5] = biological target: T1, Sterol O-acyltransferase 1 (Rattus norvegicus); assay: Percent change in plasma total cholesterol in an acute cholesterol-fed rat model of hypercholesterolemia, dose at 30 mg/kg; assay type: functional, organism-based; parameters: dose 30 mg/kg
Rattus norvegicus [6] = assay: Percent change in HDL-CDose at 10 mg/kg; assay type: functional; outline: as §1
Rattus norvegicus [7] = assay: Percent change in HDL-CDose at 30 mg/kg; assay type: functional; outline: as §1
Rattus norvegicus [8] = assay: Percent change in HDL-CDose at 3 mg/kg; assay type: functional; outline: as §1
Rattus norvegicus [9] = assay: Percent change in non-HDL-C Dose at 10 mg/kg; assay type: functional; outline: as §1
Rattus norvegicus [10] = assay: Percent change in non-HDL-C Dose at 30 mg/kg; assay type: functional; outline: as §1
Rattus norvegicus [11] = assay: Percent change in non-HDL-C Dose at 3 mg/kg; assay type: functional; outline: as §1

With `CCCCCCCCCCCCCCN1NN=C(NC(=O)Nc2c(C(C)C)cccc2C(C)C)N1` the IC50 (O-acyltransferase) was 12 nM, the Delta plasma cholesterol (Canis familiaris) was -22% and the “Delta TC” value (Rattus norvegicus [1]) was -53%. For the same compound, the Delta TC [2] was -61%, the “Delta TC” value (Rattus norvegicus [3]) was -43% and the Delta TC [4] was -56%. The Delta TC [5] was -65%, the “Delta HDL-C” value (Rattus norvegicus [6]) was 87% and the “Delta HDL-C” value (Rattus norvegicus [7]) was 93%. The “Delta HDL-C” value (Rattus norvegicus [8]) was 47%, the Non-HDL-C (Rattus norvegicus [9]) was -61% and the Non-HDL-C (Rattus norvegicus [10]) was -68%. The Non-HDL-C (Rattus norvegicus [11]) was -48%.

Reference: ChEMBL document CHEMBL1129379, “Heterocyclic ureas: inhibitors of acyl-CoA:cholesterol O-acyltransferase as hypocholesterolemic agents” (J Med Chem, 1996)
